According to ChEMBL document CHEMBL1125051, “Synthesis and antineoplastic properties of ether-linked thioglycolipids” (1990):

Assays:
[1] = tested on: WEHI3B; assay: Antineoplastic activity against WEHI 3B cell line in which [3H]thymidine was incorporated into DNA; format: functional, Mus musculus; design: concentration or dose not given beside the values
Summary of the method: (§1)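 Mouse leukemic/myeloma/hybridoma lines kept at 37 °C in RPMI 1640 with 10% heat-inactivated FBS, penicillin, streptomycin, 50 μM mercaptoethanol. 2×10^4 cells/well exposed to drug at 40 μM for 48 h. Drug was diluted from 0.1 M ethanol stock into medium, and controls received ethanol-containing medium. [3H]thymidine (0.1 μCi/well) was then added for 24 h. Cells were harvested onto glass-fibre filters and water-washed, and DNA-incorporated counts were taken by scintillation as % of control.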

[2] = tested on: R6X-B15; assay: Antineoplastic activity against R6X-B15 cell line in which [3H]thymidine was incorporated into DNA; format: functional, Mus musculus; summary of the method: as §1
[3] = tested on: C653; assay: Antineoplastic activity against C653 cell line in which [3H]-thymidine was incorporated into DNA; format: functional, Mus musculus; design: concentration or dose not given beside the values; summary of the method: as §1
[4] = tested on: X63/OMIL3 cell line; assay: Antineoplastic activity against X63/OMIL3 cell line in which [3H]thymidine was incorporated into DNA; format: functional, Mus musculus; design: concentration or dose not given beside the values; summary of the method: as §1
[5] = Compound was evaluated for WEHI-3B cell viability after 48 hour at a concentration of 30 uM of compound was reported.; format: functional, Mus musculus
Summary of the method: (§2)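 WEHI-3B cells were treated with drug at 0–30 μM for 24 or 48 h in RPMI 1640 with 10% FBS at 37 °C. Cells were then diluted 1:10 in 2.5% trypan blue and counted by light microscopy, with dye-stained cells scored dead. Viability is given as % of untreated control.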

[6] = Time course effect on killing of WEHI 3B cells at 40 uM concentration, cells were incubated with it 48 hr before addition of [3H]thymidine; format: functional, cell-based; details: Mus musculus, WEHI3B
Summary of the method: (§3)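 Mouse WEHI 3B cells (RPMI 1640, 10% heat-inactivated FBS, penicillin, streptomycin, 50 μM mercaptoethanol, 37 °C) were seeded at 2×10^4 cells/well. Drug was diluted from 0.1 M ethanol stock into medium, with an ethanol vehicle control. After the stated preincubation, [3H]thymidine (0.1 μCi/well) was added for a further 24 h at 37 °C. Cells were harvested on glass-fibre filters, water-washed and scintillation-counted. Result is % cell survival versus control, mean ± SD, n = 8.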

[7] = Time course effect on killing of WEHI 3B cells at 40 uM concentration, cells were incubated with it 0 mins before addition of [3H]thymidine; format: functional, cell-based; details: Mus musculus, WEHI3B; summary of the method: as §3
[8] = Compound was evaluated for WEHI-3B cell viability after 48 hour at a concentration of 1.25 uM of compound was reported.; format: functional, Mus musculus; summary of the method: as §2
[9] = Time course effect on killing of WEHI 3B cells at 30 uM concentration, cells were incubated with it 48 hours before addition of [3H]thymidine; format: functional, cell-based; details: Mus musculus, WEHI3B; summary of the method: as §3
[10] = Compound was evaluated for WEHI-3B cell viability after 24 hour at a concentration of 30 uM of compound was reported.; format: functional, Mus musculus; summary of the method: as §2
[11] = Compound was evaluated for WEHI-3B cell viability after 48 hour at a concentration of 10 uM of compound was reported.; format: functional, Mus musculus; summary of the method: as §2
[12] = Compound was evaluated for WEHI-3B cell viability after 48 hour at a concentration of 2.5 uM of compound was reported.; format: functional, Mus musculus; summary of the method: as §2
[13] = Compound was evaluated for WEHI-3B cell viability after 24 hour at a concentration of 0 uM of compound was reported.; format: functional, Mus musculus; summary of the method: as §2
[14] = Time course effect on killing of WEHI 3B cells at 40 uM concentration, cells were incubated with it 72 hr before addition of [3H]thymidine; format: functional, cell-based; details: Mus musculus, WEHI3B; summary of the method: as §3
[15] = Compound was evaluated for WEHI-3B cell viability after 24 hour at a concentration of 1.25 uM of compound was reported.; format: functional, Mus musculus; summary of the method: as §2
[16] = Time course effect on killing of WEHI 3B cells at 40 uM concentration, cells were incubated with it 24 hr before addition of [3H]-thymidine; format: functional, cell-based; details: Mus musculus, WEHI3B; summary of the method: as §3
[17] = Time course effect on killing of WEHI 3B cells at 40 uM concentration, cells were incubated with it 3 hr before addition of [3H]thymidine; format: functional, cell-based; details: Mus musculus, WEHI3B; summary of the method: as §3
[18] = Time course effect on killing of WEHI 3B cells at 40 uM concentration, cells were incubated with it 6 hours before addition of [3H]-thymidine; format: functional, cell-based; details: Mus musculus, WEHI3B; summary of the method: as §3
[19] = Compound was evaluated for WEHI-3B cell viability after 24 hour at a concentration of 10 uM of compound was reported.; format: functional, Mus musculus; summary of the method: as §2
[20] = Compound was evaluated for WEHI-3B cell viability after 48 hour at a concentration of 5 uM of compound was reported.; format: functional, Mus musculus; summary of the method: as §2
[21] = Time course effect on killing of WEHI 3B cells at 30 uM concentration, cells were incubated with it 6 hr before addition of [3H]thymidine; format: functional, cell-based; details: Mus musculus, WEHI3B; summary of the method: as §3
[22] = Time course effect on killing of WEHI 3B cells at 30 uM concentration, cells were incubated with it 3 hr before addition of [3H]thymidine; format: functional, cell-based; details: Mus musculus, WEHI3B; summary of the method: as §3
[23] = Time course effect on killing of WEHI 3B cells at 30 uM concentration, cells were incubated with it 24 hr before addition of [3H]thymidine; format: functional, cell-based; details: Mus musculus, WEHI3B; summary of the method: as §3
[24] = Time course effect on killing of WEHI 3B cells at 30 uM concentration, cells were incubated with it 0 minutes before addition of [3H]thymidine; format: functional, cell-based; details: Mus musculus, WEHI3B; summary of the method: as §3
[25] = Time course effect on killing of WEHI 3B cells at 30 uM concentration, cells were incubated with it 72 hours before addition of [3H]thymidine; format: functional, cell-based; details: Mus musculus, WEHI3B; summary of the method: as §3
[26] = Compound was evaluated for WEHI-3B cell viability after 24 hour at a concentration of 5 uM of compound was reported.; format: functional, Mus musculus; summary of the method: as §2
[27] = Compound was evaluated for WEHI-3B cell viability after 24 hour at a concentration of 2.5 uM of compound was reported.; format: functional, Mus musculus; summary of the method: as §2
[28] = Compound was evaluated for WEHI-3B cell viability after 48 hour at a concentration of 0 uM of compound was reported.; format: functional, Mus musculus; summary of the method: as §2

| Structure (SMILES) | Control [1] [%] | Control [2] [%] | Control [3] [%] | Control [4] [%] | Viable cells [5] [%] | Viable cells [8] [%] | Viable cells [10] [%] | Viable cells [11] [%] | Viable cells [12] [%] | Viable cells [13] [%] | Viable cells [15] [%] | Viable cells [19] [%] | Viable cells [20] [%] | Viable cells [26] [%] | Viable cells [27] [%] | Viable cells [28] [%] | further results |
| --- | --- | --- | --- | --- | --- | --- | --- | --- | --- | --- | --- | --- | --- | --- | --- | --- | --- |
| CCCCCCCCCCCCCCCCOC[C@@H](COP(=O)([O-])OCC[N+](C)(C)C)OC | 0.3 | 45 | 5 | 2.5 | – | – | – | – | – | – | – | – | – | – | – | – | – |
| CCCCCCCCCCCCCCCCOC[C@@H](CO[C@@H]1O[C@@H](CO)[C@@H](O)[C@H](O)[C@@H]1O)OC | 82 | 89 | 70 | 95 | – | – | – | – | – | – | – | – | – | – | – | – | – |
| CCCCCCCCCCCCCCCCOC[C@H](CS[C@H]1O[C@@H](CO)[C@@H](O)[C@H](O)[C@H]1O)OC | 7 | 66 | 13 | 71 | 0 | 72 | 48 | 0.3 | 64 | 100 | 90 | 53 | 25 | 64 | 75 | 100 | Cell survival [6]: 0.5%; Cell survival [7]: 49%; Cell survival [9]: 46%; Cell survival [14]: 0%; Cell survival [16]: 20%; Cell survival [17]: 49%; Cell survival [18]: 27%; Cell survival [21]: 53%; Cell survival [22]: 57%; Cell survival [23]: 48%; Cell survival [24]: 79%; Cell survival [25]: 25% |
| CCCCCCCCCCCCCCCCOC[C@H](COP(=O)([O-])OCC[N+](C)(C)C)OC | 0.4 | 55 | 4 | 3 | 0 | 48 | 0 | 0 | 18 | 100 | 44 | 0 | 1 | 8 | 39 | 100 | – |
| CCCCCCCCCCCCCCCCOC[C@H](CO[C@@H]1O[C@@H](CO)[C@@H](O)[C@H](O)[C@@H]1O)OC | 26 | 75 | 7 | 42 | – | – | – | – | – | – | – | – | – | – | – | – | – |
| CCCCCCCCCCCCCCCCOC[C@H](CS[C@@H]1O[C@@H](CO)[C@@H](O)[C@H](O)[C@H]1O)OC | 80 | 98 | 78 | 84 | – | – | – | – | – | – | – | – | – | – | – | – | – |
